# Screening results from PubChem.
# Shown are actives, neighbours in structure and some others; about 2.6% of the full set was active somewhere.
# SENP8 block-1: inhibitors of human SENP8 protease; Q96LD8; hit rate 0.64% among 360,000; AID 602440; recombinant SENP8, Nedd8 substrate fluorescence; inhibition, % at 20 µM; in the data active = inhibition mostly above about 40%, no sharp cut-off; inactive = mostly below about 27%
# SENP8 block-2: SENP8 protease inhibition. purified SENP8, Z-RLRGG-aminoluciferin cleavage, luminescence. inhibition, % at 10 µM. hit rate 1.2% among 330,000. AID 2540; in the data active = inhibition above about 50%
# SENP6 block: SENP6 protease inhibition | inhibition, % at 10 µM | hit rate 1.8% among 330,000 | Q9GZR1 | Recombinant SENP6 catalytic domain, aminoluciferin luminescence;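 active = inhibition above about 50% at the single tested dose, limit read from the data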;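 also: plate controls were DMSO wells with enzyme for no effect and DMSO wells lacking enzyme for full effect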
# Platelet DG rel: platelet dense granule release activity; human platelet-rich plasma, SFLLRN dense granule ATP release, luminescence; inhibition, %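 (compounds screened at 7.5 µM in platelet-rich plasma)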; hit rate 0.22% among 300,000; AID 1663;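 active = mean replicate score, as percent of positive control, at or above 50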
# SENP1 inh: inhibitors of human SENP1 SUMO protease catalytic domain; Q9P0U3; recombinant SENP1 catalytic domain, CyPet-SUMO1-YPet FRET cleavage; inhibition, % at 10 µM; hit rate 0.21% among 360,000;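 active = inhibition at least 30% at 10 µM, raw YFP signal under a set limit, fluorescence ratio 0.5 to 1.5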;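 also: 0% = enzyme with DMSO and 100% = no enzyme wells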
# Target sequence (Q9P0U3 419-644 limits assumed): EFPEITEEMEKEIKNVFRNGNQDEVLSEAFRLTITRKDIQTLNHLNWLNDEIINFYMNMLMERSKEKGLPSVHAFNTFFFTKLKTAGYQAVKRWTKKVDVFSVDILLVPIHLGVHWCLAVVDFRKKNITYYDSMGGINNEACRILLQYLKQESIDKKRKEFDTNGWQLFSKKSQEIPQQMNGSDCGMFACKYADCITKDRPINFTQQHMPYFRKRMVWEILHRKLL
#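 material = recombinant human SENP1 catalytic domain, His6-tagged | quantity = 20 pM enzyme | reagent = 25 nM SUMO1 FRET substrate | compound dosing = 10 µM single point, 0.5% DMSO | timing = 50 min enzyme reaction, room temperature, light-protected | detection = FRET, CFP and YFP emission | control set = no-enzyme low, enzyme-DMSO high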
# SENP7 inh: blocks the human protease SENP7; inhibition, % at 5 µM; recombinant SENP7, Z-RLRGG-aminoluciferin luminescence, 40 min; hit rate 1.5% among 330,000;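 active = inhibition above about 50% at the single test dose, limit read from the data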;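 also: plate controls were DMSO with enzyme for no effect and no enzyme buffer wells for full effect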
# Target sequence (Q9BQF6 706-1050 limits assumed): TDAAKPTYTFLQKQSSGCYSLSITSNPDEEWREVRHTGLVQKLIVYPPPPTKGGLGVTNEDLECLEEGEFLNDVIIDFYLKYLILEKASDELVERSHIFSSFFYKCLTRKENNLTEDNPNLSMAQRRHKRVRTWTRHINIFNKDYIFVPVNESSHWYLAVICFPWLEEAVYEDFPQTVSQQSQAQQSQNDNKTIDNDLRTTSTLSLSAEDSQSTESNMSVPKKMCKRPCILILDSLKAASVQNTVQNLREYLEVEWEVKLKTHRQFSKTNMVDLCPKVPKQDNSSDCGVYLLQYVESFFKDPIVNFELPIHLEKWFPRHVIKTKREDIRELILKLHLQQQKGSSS
# SENP8 inh conf: confirmation of human SENP8 protease inhibitors. shares compounds with SENP8 block-1. purified SENP8, Nedd8-AMC/pro-Nedd8 cleavage fluorescence, 30 min. inhibition, % at 25 µM. hit rate 15% among 1,400. AID 624319; in the data active = inhibition mostly above about 39%, no sharp cut-off; inactive = mostly below about 34%
# Numbers without * were called inactive; . = not tested or not shown; ! = repeats disagree.
SMILES,SENP8 block-1,SENP8 block-2,SENP6 block,Platelet DG rel,SENP1 inh,SENP7 inh,SENP8 inh conf
O=C(Nc1c(-c2ccc(Cl)cc2)[nH][nH]c1=O)c1ccccn1,21,.,.,.,1,.,.
CC(=O)C1=C(O)C(=O)N(c2ccccn2)C1c1ccccc1[N+](=O)[O-] (stereo not given),-7,-4,5,-4,-3,1,.
Cc1cccc2nc(-c3cccnc3)c(NCCC(C)C)n12,-435,3,-11,4,-8,4,.
CC(=O)Nc1cc2ccccc2oc1=O,-62,-11,-24,-4,1,-2,.
COc1ccc(NC(=S)NC(NC(=O)c2cccc(C)c2)C(Cl)(Cl)Cl)c([N+](=O)[O-])c1 (stereo not given),42*,-4,-12,.,3,0,8
CC1=NCCN1CCNC(=O)Nc1ccc(F)cc1,41*,9,-4,20,-2,-5,-1
CC(C)(C)C(=O)N1CCN(c2ccc(NC(=O)c3ccc([N+](=O)[O-])o3)cc2)CC1,48*,6,12,-12,-1,12,27
COc1cc2c(cc1OC)-c1cc(NC3CC3)nc(=O)n1CC2,-341,-6,-13,44,-4,-6,.
O=C(N/N=C1\CCCc2ccccc21)c1ccccc1Cl,6,-1,18,9,1,4,.
Cc1ccc(C(=O)O/N=C\c2ccc(N3CCCCC3)c([N+](=O)[O-])c2)cc1,48*,3,-13,9,8,-6,13
CC1=C(/C=N/Nc2ccc([N+](=O)[O-])cc2[N+](=O)[O-])C(C)(C)CCC1,46*,-3,-6,7,4,7,2
Cc1ccc(CN2CC(N3CCCC3)CS2(=O)=O)cc1 (stereo not given),16,.,.,.,3,.,.
C=C(C(=O)O)C1CCC2(C)CCCC(C)(O)C2C1 (stereo not given),48*,-3,-8,2,4,-6,0
CCN1CCN(S(=O)(=O)c2ccc(Cl)c(C(=O)N(C)Cc3ccc(Cl)cc3Cl)c2)CC1,-8,-3,-7,-6,3,15,.
O=C(OCc1cn([C@H]2C[C@H](c3ccc(Cl)cc3)N(C(=O)c3cccs3)C[C@@H]2O)nn1)c1ccccc1,0,.,.,.,3,.,.
CCC(C)(C)NC(=O)C(c1cccc(OC)c1)N(C(=O)CNC(=O)c1cccs1)c1cccnc1 (stereo not given),8,-2,-8,-1,1,3,.
COc1ccccc1NC(=O)COc1ccc(/C=N/NS(=O)(=O)c2ccc(C)cc2)cc1,47*,-4,-23,-2,2,-2,14
O=C1C(=Cc2cccn2-c2ccccc2)C(=O)c2ccccc21,23,.,.,-9,-30,.,.
O=C(COC(=O)c1cc(S(=O)(=O)N2CCOCC2)ccc1Cl)Nc1ccc2c(c1)OCO2,45*,-2,-7,-4,-3,4,11
Cc1cc(C)nc(Nc2nc3ccccc3s2)n1,-22,-27,-21,7,0,42,.
O=[N+]([O-])c1ccc(Sc2ccccc2Cl)nc1,40*,-2,-11,3,0,-3,8
CNS(=O)(=O)c1ccc(NC(=O)c2csc(C)c2)cc1,11,3,11,-5,1,1,.
O=C1c2cccnc2C(=O)N1CO,31,0,1,1,3,-5,.
COc1ccccc1CNC(=O)[C@H](C)NC(=O)C1CCN(C(=O)[C@@H]2CCCN2C(=O)OC(C)(C)C)CC1,45*,8,1,-2,-1,-1,14
NC(=O)N/N=C/C=C/c1ccc(F)cc1,43*,5,-39,-15,3,-1,25
SMILES,SENP8 block-1,SENP8 block-2,SENP6 block,Platelet DG rel,SENP1 inh,SENP7 inh,SENP8 inh conf
N#C/C(=C\C1=C(N2CCOCC2)C(=C/c2cccc([N+](=O)[O-])c2)/CC1)C(=O)Nc1ccccc1F,48*,.,.,.,82,.,19
Cc1cccc(N2C(=O)/C(=C\c3ccc(C(=O)O)cc3)c3ccccc3C2=O)c1,43*,5,33,-4,-15,23,-37
COc1ccc(S(=O)(=O)N2CCC[C@H]2C(=O)N2CCC[C@H]2C(=O)N(C)Cc2ccccc2)cc1C,22,.,.,.,2,.,.
CC(C)(C)c1ccc(OCC(=O)N2CCN(C=O)CC2)cc1,44*,-8,7,16,1,4,14
Cc1ccccc1N1C(=O)c2cccc3cccc(c23)C1=O,-11,7,-11,-1,3,4,.
COC(=O)c1ccc(C)cc1C1CN=NC12Cc1cc(C)ccc1C2=O (stereo not given),57*,.,.,.,0,.,33
O=[N+]([O-])c1cc(-n2cccc2)ccc1N1CCOCC1,42*,6,11,4,13,9,8
O=[N+]([O-])c1ccc(N2CCCC2)cc1NC(c1ccccc1)c1ccccc1,56*,-3,-3,-6,2,2,8
CCOC(=O)c1ccc(N=Cc2nc(-c3ccccc3)oc2OC(C)=O)cc1,-6,-13,-35,3,-14,-8,.
CN(CC(=O)Nc1ccc(F)cc1)C(=O)Cn1cnc2ccc([N+](=O)[O-])cc2c1=O,2,1,-17,.,-2,4,.
COC(=O)Cn1cnc2c(nnn2-c2ccc(OC)cc2)c1=O,18,1,-9,10,2,3,.
O=[N+]([O-])c1ccc(-[n+]2ccc3ccccc3c2)c([N+](=O)[O-])c1,46*,22,41,5,3,0,35
O=C(CCCCn1c(=O)c2ccccc2n(Cc2ccccc2F)c1=O)NC1CCN(Cc2ccccc2)CC1,40*,-7,8,6,0,0,10
Cc1[nH][nH]c(=O)c1C(c1ccc(-c2cccc(C(=O)O)c2)o1)c1c(C)[nH][nH]c1=O,52*,19,39,-2,0,16,70*
O=C(N/N=C/CCc1ccccc1)c1ccccc1,47*,-3,-8,-2,1,6,16
CC1CC(=O)N(c2ccc(NCCc3ccc(O)cc3)c([N+](=O)[O-])c2)C1=O (stereo not given),42*,-2,10,7,4,-7,20
NCCNc1ccc(C(=O)N2c3ccccc3Sc3ccccc32)cc1[N+](=O)[O-],52*,-18,-21,-6,4,0,21
COc1cc(/C=C/c2nc3ccccc3s2)cc(OC)c1O,-436,1,3,-17,-38,11,.
O=C(NC1CCN(S(=O)(=O)c2ccccc2C(F)(F)F)CC1)c1ccco1,7,-4,-8,-18,0,-6,.
O=S(=O)(c1ccc(NC(=S)Nc2ccc3c(c2)OCO3)cc1)N1CCOCC1,44*,5,13,5,-12,11,-5
